According to ChEMBL document CHEMBL1240314, “Small-molecule inhibitor of p53 binding to mitochondria protects mice from gamma radiation” (2006):
Active and inactive are the calls of the source. The calls are words filed in the database; no cut-off is given here.

Tests used:
[1] = molecular target: Cellular tumor antigen p53 (Homo sapiens) (UniProt P04637); assay: Binding affinity to p53 assessed as reduction in mitochondrial-bound p53 level at 50 uM
Outline: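 Cell-free reconstitution: freshly isolated HeLa or Saos-2 mitochondria (40 mg as printed) incubated 1 h at 37 °C with purified baculoviral human wild-type p53 (60 ng) plus compound in MS buffer with CaCl2; mitochondria pelleted, washed three times, p53 cosedimentation by western blot, mt-Hsp75 loading control.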

[2] = molecular target: Cellular tumor antigen p53 (Homo sapiens) (UniProt P04637); assay: Binding affinity to p53 transfected in human […] cells assessed as reduction in p53 bound-Bcl-xL at 15 uM after 48 hrs; format: cell-based; settings: HEK293
Outline: (§1)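 293T cells cotransfected with Flag-tagged wild-type Bcl-xL or Bcl-2 plus wild-type p53 plasmid; compound 15 mM (so in the source) applied 24 h after transfection; lysates (1 mg protein) immunoprecipitated with anti-Flag M2 gel, bound p53 detected with HRP-conjugated DO-1.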

[3] = molecular target: Cellular tumor antigen p53 (Homo sapiens) (UniProt P04637); assay: Binding affinity to p53 transfected in human […] cells assessed as reduction in p53 bound-Bcl-2 at 15 uM after 48 hrs; format: cell-based; settings: HEK293; outline: as §1
[4] = system: Thymocyte; assay: Antiapoptotic activity against dexamethasone-induced apoptosis in mouse thymocyte at 10 uM; format: functional, cell-based
Outline: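 Primary thymocytes from 4-week-old p53-null C57Bl/6 mice, short-term culture; dexamethasone 0.5 mM, 24 h, with compound at 10 mM as printed; viability by trypan blue (0.1%) or annexin/PI FACScan; means ± s.d., n = 3.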

[5] = system: HeLa; assay: Antiapoptotic activity against staurosporine-induced cell death in human HeLa cells assessed as cell survival at 10 uM after 24 hrs by methylene blue assay; format: functional, cell-based
[6] = system: WI-38; assay: Antiapoptotic activity against Fas-induced apoptosis in human WI38 cells assessed as cell survival at 0.1 uM to 10 uM after 24 hrs by methylene blue assay in presence of 1 ug/ml cycloheximidine; format: functional, cell-based
[7] = system: Fibroblast; assay: Antiapoptotic activity against TNF-alpha induced apoptosis in mouse fibroblast assessed as cell survival at 0.1 uM to 10 uM by methylene blue assay in presence of 0.5 ug/ml cycloheximidine after 24 hrs; format: functional, cell-based
[8] = molecular target: Cellular tumor antigen p53 (Mus musculus) (UniProt P02340); assay: Inhibition of p53-mediated apoptosis in mouse fibroblast assessed as cell survival at 10 uM after 24 hrs by methylene blue assay
Target sequence in this assay (P02340 whole entry): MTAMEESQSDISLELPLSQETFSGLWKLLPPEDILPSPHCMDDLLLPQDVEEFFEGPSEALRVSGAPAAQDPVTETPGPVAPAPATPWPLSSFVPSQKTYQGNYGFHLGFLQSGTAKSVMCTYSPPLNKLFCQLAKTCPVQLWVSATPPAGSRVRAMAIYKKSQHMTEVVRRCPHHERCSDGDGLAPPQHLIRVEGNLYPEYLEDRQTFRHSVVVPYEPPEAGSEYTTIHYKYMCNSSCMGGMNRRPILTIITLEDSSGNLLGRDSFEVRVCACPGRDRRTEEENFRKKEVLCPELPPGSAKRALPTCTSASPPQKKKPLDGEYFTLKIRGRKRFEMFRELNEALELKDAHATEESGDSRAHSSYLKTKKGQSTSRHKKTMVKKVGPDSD

[9] = molecular target: Cellular tumor antigen p53 (Homo sapiens) (UniProt P04637); assay: Inhibition of p53-mediated transactivation of promoter bax in human H1299 cells at 10 uM after 48 hrs by luciferase reporter assay; format: cell-based
[10] = molecular target: Cellular tumor antigen p53 (Homo sapiens) (UniProt P04637); assay: Inhibition of p53-mediated transactivation of promoter hDM2 in human H1299 cells at 10 uM after 48 hrs by lacZ reporter assay; format: cell-based
[11] = molecular target: Cellular tumor antigen p53 (Homo sapiens) (UniProt P04637); assay: Effect on UV-induced activation of p53 in human ConA cells assessed as beta-galactosidase activity by X-gal staining; format: cell-based
Outline: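 ConA cells carrying a lacZ reporter under a p53-responsive promoter; UV 35 J m–2; β-galactosidase visualized by X-gal staining 24 h after treatment.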

[12] = molecular target: Cellular tumor antigen p53 (Homo sapiens) (UniProt P04637); assay: Inhibition of p53-dependent transcription of puma in UV-induced human MCF7 cells; format: cell-based
Outline: (§2)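 Northern analysis of MCF7 cells, p53 wild-type and shRNA p53-knockdown. Induction by UV 8.5 J m–2 or Dox […]. RNA isolated 18 h after treatment; 10 µg hybridised with 32P-labelled full-length cDNA probes for Bax, Noxa or Puma. 18S rRNA used as loading control.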

[13] = molecular target: Cellular tumor antigen p53 (Homo sapiens) (UniProt P04637); assay: Inhibition of p53-dependent transcription of puma in human MCF7 cells; format: cell-based; outline: as §2
[14] = molecular target: Cellular tumor antigen p53 (Homo sapiens) (UniProt P04637); assay: Inhibition of p53-dependent transcription of noxa in UV-induced human MCF7 cells; format: cell-based; outline: as §2
[15] = molecular target: Cellular tumor antigen p53 (Homo sapiens) (UniProt P04637); assay: Inhibition of p53-dependent transcription of puma in human U2OS cells; format: cell-based
Outline: (§3)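 Northern analysis of U2OS cells, p53 wild-type and shRNA p53-knockdown. Induction by UV 8.5 J m–2 or Dox […]. RNA isolated 18 h after treatment; 10 µg hybridised with 32P-labelled full-length cDNA probes for Bax, Noxa or Puma. 18S rRNA used as loading control.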

[16] = molecular target: Cellular tumor antigen p53 (Homo sapiens) (UniProt P04637); assay: Inhibition of p53-dependent transcription of puma in doxorubicin-induced human U2OS cells; format: cell-based; outline: as §3
[17] = molecular target: Cellular tumor antigen p53 (Homo sapiens) (UniProt P04637); assay: Inhibition of p53-dependent transcription of bax in human U2OS cells; format: cell-based; outline: as §3
[18] = molecular target: Cellular tumor antigen p53 (Homo sapiens) (UniProt P04637); assay: Inhibition of p53-dependent transcription of noxa in human U2OS cells; format: cell-based; outline: as §3
[19] = molecular target: Cellular tumor antigen p53 (Homo sapiens) (UniProt P04637); assay: Inhibition of p53-mediated transactivation of p21 in gamma-stimulated human SK-MEL-29 cells at 10 uM after 6 hrs
[20] = molecular target: Cellular tumor antigen p53 (Homo sapiens) (UniProt P04637); assay: Inhibition of p53-mediated transactivation of p21 in gamma-stimulated human BJ cells at 10 uM after 6 hrs; format: cell-based
[21] = molecular target: Cellular tumor antigen p53 (Mus musculus) (UniProt P02340); assay: Inhibition of p53-dependent transcription of puma in mouse thymocyte
Target sequence in this assay (P02340 whole entry): as above

[22] = species on record: Homo sapiens; assay: Induction of p21 mRNA expression in human SK-MEL-29 cells; format: functional, cell-based
Outline: (§4)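 Wild-type and p53-deficient cell pairs stimulated with 5-FU ([…] as printed) or gamma irradiation (10 or 15 Gy); p21 mRNA quantified by real-time PCR; means ± s.d., n = 3.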

[23] = species on record: Homo sapiens; assay: Induction of p21 mRNA expression in gamma-stimulated human SK-MEL-29 cells; format: functional; outline: as §4
[24] = system: BJ; assay: Induction of p21 mRNA expression in human BJ cells; format: functional, cell-based; outline: as §4
[25] = system: MCF7; assay: Induction of Puma gene expression in human MCF7 cells; format: functional, cell-based
Outline: (§5)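 Northern blot: 10 mg RNA (so in the source) isolated 18 h after UV (8.5 J m–2) or doxorubicin (125 mg ml–1 as printed) from MCF7 or U2OS cells and p53-knockdown (lentiviral shRNA) counterparts; hybridized with 32P-labeled full-length cDNA probes for Bax, Noxa, Puma; 18S rRNA loading control.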

[26] = system: MCF7; assay: Induction of Noxa gene expression in UV-induced human MCF7 cells; format: functional, cell-based; outline: as §5
[27] = system: U2OS; assay: Induction of Noxa gene expression in human U2OS cells; format: functional, cell-based; outline: as §5
[28] = system: U2OS; assay: Induction of Noxa gene expression in doxorubicin-induced human U2OS cells; format: functional, cell-based; outline: as §5
[29] = system: Thymocyte; assay: Induction of Puma gene expression in gamma-induced mouse thymocytes; format: functional, cell-based
[30] = molecular target: Cellular tumor antigen p53 (Homo sapiens) (UniProt P04637); assay: Binding affinity to p53 transfected in human Saos-2 cells harboring pLV-53 assessed as reduction of p53 protein in mitochondria at 10 uM after 48 hrs
Outline: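 Saos-2 cells infected with p53-expressing lentivirus; compound ([…] as printed) added 5 h after infection; mitochondrial and cytosolic fractions western blotted for p53 at 48 h post-infection, with mt-Hsp75 and β-actin as fraction loading controls.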

[31] = molecular target: Cellular tumor antigen p53 (Homo sapiens) (UniProt P04637); assay: Binding affinity to p53 transfected in human Saos-2 cells harboring pLV-53 assessed as cytosolic p53 concentration at 10 uM after 48 hrs; format: cell-based
[32] = molecular target: Cellular tumor antigen p53 (Mus musculus) (UniProt P02340); assay: Binding affinity to p53 in gamma irradiated mouse thymocyte assessed as cytosolic p21 concentration at 10 uM after 2 hrs
Target sequence in this assay (P02340 whole entry): as above

[33] = molecular target: Cellular tumor antigen p53 (Mus musculus) (UniProt P02340); assay: Inhibition of p53-mediated transactivation of p21 in gamma-stimulated mouse ConA cells at 10 uM after 6 hrs
Target sequence in this assay (P02340 whole entry, looked up): as the sequence (P02340 whole entry) above

Sequence of Cellular tumor antigen p53 (Homo sapiens) (P04637 whole entry, looked up): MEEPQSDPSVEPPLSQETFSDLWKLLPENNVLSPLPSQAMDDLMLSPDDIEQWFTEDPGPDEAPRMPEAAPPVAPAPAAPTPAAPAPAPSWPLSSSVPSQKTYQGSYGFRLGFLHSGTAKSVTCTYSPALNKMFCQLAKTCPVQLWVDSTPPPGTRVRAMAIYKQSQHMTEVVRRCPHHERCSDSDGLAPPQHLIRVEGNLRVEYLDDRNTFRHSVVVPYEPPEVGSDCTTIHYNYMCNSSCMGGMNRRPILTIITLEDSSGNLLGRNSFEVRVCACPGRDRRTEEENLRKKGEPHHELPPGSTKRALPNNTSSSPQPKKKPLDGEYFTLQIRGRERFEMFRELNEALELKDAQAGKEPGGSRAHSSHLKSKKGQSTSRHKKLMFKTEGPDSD

SMILES: NS(=O)(=O)C#Cc1ccccc1
- Activity [1]: Active
- Activity [2]: Active
- Activity [3]: Active
- Activity [4]: inactive
- Activity [5]: inactive
- Activity [6]: inactive
- Activity [7]: inactive
- inhibition [8]: Active
- inhibition [9]: inactive
- inhibition [10]: inactive
- Activity [11]: inactive
- inhibition [12]: inactive
- inhibition [13]: inactive
- inhibition [14]: inactive
- inhibition [15]: inactive
- inhibition [16]: inactive
- inhibition [17]: inactive
- inhibition [18]: inactive
- inhibition [19]: inactive
- inhibition [20]: inactive
- inhibition [21]: inactive
- Activity [22]: inactive
- Activity [23]: inactive
- Activity [24]: inactive
- Activity [25]: inactive
- Activity [26]: inactive
- Activity [27]: inactive
- Activity [28]: inactive
- Activity [29]: inactive
- Activity [30]: Active
- Activity [31]: inactive
- Activity [32]: inactive
- inhibition [33]: inactive
